Reference: ChEMBL document CHEMBL4011638, “Semisynthetic Flavone-Derived Antimicrobials with Therapeutic Potential against Methicillin-Resistant Staphylococcus aureus (MRSA)” (J Med Chem, 2017)
≈ marks a conversion by molar mass, not a printed value. Calls of active or inactive are those of the source. No cut-off for these calls is given here.

Assays:
Bacillus cereus = test: Antibacterial activity against Bacillus cereus ATCC 11778 after 24 hrs by broth microdilution method; assay type: functional; conditions: ATCC 11778, 24 h
In short: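 MIC by CLSI broth microdilution in cation-adjusted Mueller–Hinton broth, tubes. Compounds in H2O or DMF, diluted in PBS to 1000 μg/mL stocks, then serial 2-fold dilutions (final DMF 2.5%). Inoculum ~5×10^5 CFU/mL from TSA plates grown 35 °C 20 h. Incubation 35 °C 24 h; MIC = no visible growth vs control. Biological replicates.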

Staphylococcus aureus [1] = test: Antibacterial activity against Staphylococcus aureus DM4001R after 24 hrs by broth microdilution method; assay type: functional
In short: (§1)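 Broth microdilution per CLSI in cation-adjusted Mueller−Hinton broth, in tubes. Compounds dissolved in H2O or DMF, then diluted in PBS to 1000 μg/mL stocks. Serial 2-fold dilutions were made, with final DMF 2.5%. Organisms were grown on TSA at 35 °C for 20 h and adjusted to ~5× 10^5 CFU/mL. Tubes were incubated at 35 °C for 24 h. MIC was the lowest concentration with no visible growth versus control. Biological replicates.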

Staphylococcus aureus [2] = test: Antibacterial activity against methicillin-resistant Staphylococcus aureus DM 9808R after 24 hrs by broth microdilution method; assay type: functional; in short: as §1
Staphylococcus aureus [3] = test: Antibacterial activity against methicillin-resistant Staphylococcus aureus DM 21455 after 24 hrs by broth microdilution method; assay type: functional; conditions: DM 21455, 24 h; in short: as §1
Staphylococcus aureus [4] = test: Antibacterial activity against methicillin-resistant Staphylococcus aureus DB6506 after 24 hrs by broth microdilution method; assay type: functional; conditions: DB6506, 24 h; in short: as §1
Staphylococcus aureus [5] = test: Antibacterial activity against methicillin-sensitive Staphylococcus aureus DM4583R after 24 hrs by broth microdilution method; assay type: functional; in short: as §1
Staphylococcus aureus [6] = test: Antibacterial activity against methicillin-resistant Staphylococcus aureus DB57964 after 24 hrs by broth microdilution method; assay type: functional; conditions: DB57964, 24 h; in short: as §1
Staphylococcus aureus [7] = test: Antibacterial activity against methicillin-sensitive Staphylococcus aureus ATCC 6538 after 24 hrs by broth microdilution method; assay type: functional; conditions: ATCC 6538, 24 h; in short: as §1
Staphylococcus aureus [8] = test: Antibacterial activity against methicillin-resistant Staphylococcus aureus BAA-38 after 24 hrs by broth microdilution method; assay type: functional; conditions: BAA-38, 24 h; in short: as §1
Staphylococcus aureus [9] = test: Antibacterial activity against methicillin-sensitive Staphylococcus aureus DM4400R after 24 hrs by broth microdilution method; assay type: functional; in short: as §1
[10] = Ratio of HC50 for New Zealand white rabbit RBC to MIC for methicillin-sensitive Staphylococcus aureus DM4583R
In short: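 HC50 measured on fresh New Zealand white rabbit RBCs, washed three times in PBS, at 4% v/v final. Cells were incubated with 2-fold serial dilutions (DMF final 0.5%) at 37 °C for 1 h, then centrifuged. Supernatant absorbance was read at 576 nm, with PBS as 0% and 2% Triton X-100 as 100% lysis. HC50 is the concentration lysing 50% of cells, divided by MIC from broth microdilution.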

Staphylococcus aureus [11] = test: Antibacterial activity against methicillin-resistant Staphylococcus aureus DB68004 after 24 hrs by broth microdilution method; assay type: functional; conditions: DB68004, 24 h; in short: as §1
Staphylococcus aureus [12] = test: Antibacterial activity against methicillin-resistant Staphylococcus aureus ATCC 700699 after 24 hrs by broth microdilution method; assay type: functional; conditions: ATCC 700699, 24 h; in short: as §1
Staphylococcus aureus [13] = test: Antibacterial activity against methicillin-sensitive Staphylococcus aureus DM4299 after 24 hrs by broth microdilution method; assay type: functional; conditions: DM4299, 24 h; in short: as §1
Staphylococcus aureus [14] = test: Antibacterial activity against methicillin-resistant Staphylococcus aureus ATCC 43300 after 24 hrs by broth microdilution method; assay type: functional; conditions: ATCC 43300, 24 h; in short: as §1
Staphylococcus aureus [15] = test: Antibacterial activity against methicillin-sensitive Staphylococcus aureus ATCC 29213 after 24 hrs by broth microdilution method; assay type: functional; conditions: ATCC 29213, 24 h; in short: as §1
Staphylococcus aureus [16] = test: Antibacterial activity against methicillin-sensitive Staphylococcus aureus ATCC 29737 after 24 hrs by broth microdilution method; assay type: functional; conditions: ATCC 29737, 24 h; in short: as §1
Staphylococcus aureus [17] = test: Induction of plasma membrane permeability in methicillin-resistant Staphylococcus aureus DM9808R assessed as increase in fluorescence intensity at 12.5 ug/ml measured every 1 sec for 50 mins by SYTOX green dye based fluorimetric assay; assay type: functional
In short: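 Exponential-phase MRSA DM9808R grown on TSA, washed twice and resuspended in PBS (10 mM, pH 7) to OD600 0.2. Cells were loaded with 0.3 μM SYTOX Green in the dark until fluorescence stabilized. Test samples were then added (final DMF 0.5%). Fluorescence at ex 504/em 523 nm was recorded every 1 s for 50 min. Biological replicates.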

Lipid bilayer = test: Membrane permeabilization activity in DOPE/DOPG large unilamellar liposomes assessed as leakage of calcein at 1:4 to 1:8 compound to lipid ratio by fluorescence assay

Molecule	MIC (Bacillus cereus)	MIC (Staphylococcus aureus [1])	MIC (Staphylococcus aureus [2])	MIC (Staphylococcus aureus [3])	MIC (Staphylococcus aureus [4]) [µg/mL]	MIC (Staphylococcus aureus [5]) [µg/mL]	MIC (Staphylococcus aureus [6]) [µg/mL]	MIC (Staphylococcus aureus [7]) [µg/mL]	MIC (Staphylococcus aureus [8]) [µg/mL]	MIC (Staphylococcus aureus [9]) [µg/mL]	Ratio [10]	MIC (Staphylococcus aureus [11]) [µg/mL]	MIC (Staphylococcus aureus [12]) [µg/mL]	MIC (Staphylococcus aureus [13]) [µg/mL]	MIC (Staphylococcus aureus [14]) [µg/mL]	MIC (Staphylococcus aureus [15]) [µg/mL]	MIC (Staphylococcus aureus [16]) [µg/mL]	Activity (Staphylococcus aureus [17])	Activity (Lipid bilayer) [%]
COc1ccc(-c2oc3c(CC=C(C)C)c(OCCCCN(C)C)cc(O)c3c(=O)c2OCCCCN(C)C)cc1	25 µg/mL	25 µg/mL	12.5 µg/mL	12.5 µg/mL															
H-GIGKFLKKAKKFGKAFVKILKK-OH					16 to 64	16 to 64	16 to 64	16 to 64	16 to 64	16 to 64	2 to 8	16 to 64	16 to 64	16 to 64	16 to 64	16 to 64	16 to 64		
CCN(CC)CCCCCCCCOc1cc(O)c2c(=O)c(OCCCCCCCCN(CC)CC)c(-c3ccc(OC)cc3)oc2c1CC=C(C)C	> 50 µg/mL	> 50 µg/mL	> 50 µg/mL	> 50 µg/mL															
COC(=O)[C@H](CCCNC(=N)N)NC(=O)COc1cc(O)c2c(=O)c(O)c(-c3ccc(OC)cc3)oc2c1CC=C(C)C	10.4 µM	5.2 µM	5.2 µM	10.4 µM															
CCN(CC)CCCCCCOc1cc(O)c2c(=O)c(OCCCCCCN(CC)CC)c(-c3ccc(OC)cc3)oc2c1CC=C(C)C	12.5 µg/mL	6.25 µg/mL	3.13 µg/mL	3.13 µg/mL															
CN[C@H](CC(C)C)C(=O)N[C@H]1C(=O)N[C@@H](CC(N)=O)C(=O)N[C@H]2C(=O)N[C@H]3C(=O)N[C@H](C(=O)N[C@H](C(=O)O)c4cc(O)cc(O)c4-c4cc3ccc4O)[C@H](O)c3ccc(c(Cl)c3)Oc3cc2cc(c3O[C@@H]2O[C@H](CO)[C@@H](O)[C@H](O)[C@H]2O[C@H]2C[C@](C)(N)[C@H](O)[C@H](C)O2)Oc2ccc(cc2Cl)[C@H]1O [VANCOMYCIN]	1.1 µM	1.1 µM	2.2 µM	1.1 µM	0.78 (≈ 0.538 µM)	1.56 (≈ 1.08 µM)	0.78 (≈ 0.538 µM)	0.78 (≈ 0.538 µM)	1.56 (≈ 1.08 µM)	0.78 (≈ 0.538 µM)		1.56 (≈ 1.08 µM)	1.56 (≈ 1.08 µM)	1.56 (≈ 1.08 µM)	0.78 (≈ 0.538 µM)	1.56 (≈ 1.08 µM)	0.78 (≈ 0.538 µM)		
COc1ccc(-c2oc3c(CC=C(C)C)c(OCCBr)cc(O)c3c(=O)c2OCCBr)cc1	5 µM	5 µM	10 µM	5 µM															
COc1ccc(-c2oc3c(CC=C(C)C)c(O)cc(O)c3c(=O)c2O)cc1 [ICARITIN]	136 µM	50 µg/mL	50 µg/mL	50 µg/mL	50 (≈ 136 µM)	50 (≈ 136 µM)	50 (≈ 136 µM)	50 (≈ 136 µM)	50 (≈ 136 µM)	50 (≈ 136 µM)	> 8	50 (≈ 136 µM)	50 (≈ 136 µM)	50 (≈ 136 µM)	50 (≈ 136 µM)	50 (≈ 136 µM)	50 (≈ 136 µM)	inactive	< 5
CCN(CC)CCOc1cc(O)c2c(=O)c(OCCN(CC)CC)c(-c3ccc(OC)cc3)oc2c1CC=C(C)C	> 50 µg/mL	50 µg/mL	> 50 µg/mL	50 µg/mL															
COC(=O)[C@H](Cc1cnc[nH]1)NC(=O)COc1cc(O)c2c(=O)c(OCC(=O)N[C@@H](Cc3cnc[nH]3)C(=O)OC)c(-c3ccc(OC)cc3)oc2c1CC=C(C)C	> 63.5 µM	> 63.5 µM	> 63.5 µM	> 63.5 µM														inactive	< 5
CC(C)(C)c1cc(C(C)(C)C)c2[nH]c(C(C)(C)C)c(C[C@H](NC(=O)[C@@H](N)CCCNC(=N)N)C(=O)N[C@@H](CCCNC(=N)N)C(=O)NCCc3ccccc3)c2c1 [LTX-109]					4 (≈ 5.08 µM)	4 (≈ 5.08 µM)	4 (≈ 5.08 µM)	4 (≈ 5.08 µM)	4 (≈ 5.08 µM)	4 (≈ 5.08 µM)	44	4 (≈ 5.08 µM)	4 (≈ 5.08 µM)	4 (≈ 5.08 µM)	4 (≈ 5.08 µM)	4 (≈ 5.08 µM)	4 (≈ 5.08 µM)		
COC(=O)[C@H](CCCNC(=N)N)NC(=O)[C@H](CCCNC(=N)N)NC(=O)COc1cc(O)c2c(=O)c(OCC(=O)N[C@@H](CCCNC(=N)N)C(=O)N[C@@H](CCCNC(=N)N)C(=O)OC)c(-c3ccc(OC)cc3)oc2c1CC=C(C)C	11 µM	5.5 µM	5.5 µM	11 µM															
N=C(N)NCCCCC(=O)Nc1cc(C(F)(F)F)cc(NC(=O)c2cc(C(=O)Nc3cc(C(F)(F)F)cc(NC(=O)CCCCNC(=N)N)c3O[C@@H]3CCNC3)ncn2)c1O[C@@H]1CCNC1 [BRILACIDIN]					1 (≈ 1.07 µM)	1 (≈ 1.07 µM)	1 (≈ 1.07 µM)	1 (≈ 1.07 µM)	1 (≈ 1.07 µM)	1 (≈ 1.07 µM)	558	1 (≈ 1.07 µM)	1 (≈ 1.07 µM)	1 (≈ 1.07 µM)	1 (≈ 1.07 µM)	1 (≈ 1.07 µM)	1 (≈ 1.07 µM)		
CCN(CC)CCCCOc1cc(O)c2c(=O)c(OCCCCN(CC)CC)c(-c3ccc(OC)cc3)oc2c1CC=C(C)C	6.25 µg/mL	25 µg/mL	12.5 µg/mL	12.5 µg/mL															
COC(=O)[C@H](CCCCN)NC(=O)COc1cc(O)c2c(=O)c(OCC(=O)N[C@@H](CCCCN)C(=O)OC)c(-c3ccc(OC)cc3)oc2c1CC=C(C)C	32.5 µM	32.5 µM	32.5 µM	32.5 µM														Active	30
COc1ccc(-c2oc3c(CC=C(C)C)c(OCC(=O)N[C@@H](CCCNC(=N)N)C(=O)OC(C)(C)C)cc(O)c3c(=O)c2OCC(=O)N[C@@H](CCCNC(=N)N)C(=O)OC(C)(C)C)cc1	3.4 µM	3.4 µM	3.4 µM	6.8 µM															
